Results from publication PMC3947130 (Molecular cancer therapeutics, 2013).
Entries after “also recorded” stand apart in the source; their conditions may differ.

What was measured:
MDA-MB-231 cells = test: TRAIL-induced killing / TRAIL sensitization, cell viability; type: cell-based, human
How it was run: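 MDA-MB-231 cells in DMEM/10% FBS seeded at 5000 cells/well and left to attach overnight. Pre-treated 4 h at 37°C with vehicle (0.1% DMSO) or 5 μM test compound, then TRAIL (up to 100 ng/mL) added for 20 h at 37°C. After 30 min at room temperature, CellTiter-Glo luminescence read. At least triplicate, at least three independent times.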

[1] = tested on: non-canonical NF-κB pathway; test: Immunoblot of non-canonical NF-κB pathway; type: cell-based, human; settings: MDA-MB-231 cells, 5 μM, 24 h, Fig. 4D
How it was run: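 MDA-MB-231 cells grown in DMEM with 10% FBS, exposed to vehicle or 5 μM test compound for 24 h. Cell protein extracts immunoblotted for NIK, phospho-NF-κB2, NF-κB2 and cIAP-1/-2, with Erk 1/2 as loading control. HRP-conjugated anti-rabbit or anti-mouse secondary applied for 1 h, then enhanced chemiluminescence detection.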

## O=Cc1coc2ccccc2c1=O [3-FC, reference compound]
MDA-MB-231 cells; 3-FC alone with TRAIL, Supp. Fig. S1D
  sensitization to TRAIL: results in sensitization to TRAIL
MDA-MB-231 cells; 3-FC together with IAP inhibition, Supp. Fig. S1D
  sensitization to TRAIL with IAP inhibition: induces even greater sensitization

## Cc1ccc(S(=O)(=O)/C=C/C#N)cc1 [BAY 11-7082, reference compound]
MDA-MB-231 cells; data not shown
  effect of IKK inhibition in the model systems: failed to have any effect

## CC(C)[C@H](NC(=O)[C@H](C)N)C(=O)N[C@@H](C)C(=O)NNc1ccccc1 [MLS-0412113]
MDA-MB-231 cells; 5 μM pre-treatment 4 h, then TRAIL 20 h, Fig. 2B
  sensitization to TRAIL-mediated cell killing: no activity; also recorded: lacked TRAIL sensitizing ability altogether

## CN[C@@H](C)C(=O)N[C@H]1CCO[C@H]2CC(C)(C)[C@@H](C(=O)N[C@@H]3CCCc4ccccc43)N2C1=O [SBI-0636457]
[1]
  NIK levels: profound induction of NIK levels
  phosphorylation and processing of NF-κB2: enhanced phosphorylation and processing of NF-κB2

B1: Tumor Necrosis Factor Related Apoptosis Inducing Ligand (protein, UniProt P50591 1-281, looked up)
Tumor necrosis factor ligand …: MAMMEVQGGPSLGQTCVLIVIFTVLLQSLCVAVTYVYFTNELKQMQDKYSKSGIACFLKEDDSYWDPNDEESMNSPCWQVKWQLRQLVRKMILRTSEETISTVQEKQQNISPLVRERGPQRVAAHITGTRGRSNTLSSPNSKNEKALGRKINSWESSRSGHSFLSNLHLRNGELVIHEKGFYYIYSQTYFRFQEEIKENTKNDKQMVQYIYKYTSYPDPILLMKSARNSCWSKDAEYGLYSIYQGGIFELKENDRIFVSVTNEHLIDMDHEASFFGAFLVG
MDA-MB-231 cells; TRAIL alone, up to 100 ng/mL, 20 h, Fig. 2B
  cell death by TRAIL alone: fails to induce appreciable cell death
